Data published in article PMC4170804 (Bioorganic & medicinal chemistry, 2013).
Read-outs that look alike come from different tables or passages of the source. One block for each compound: values may come before it.

Experiments:
HeLa cells [1] = test: Antiproliferative assay, human cervix carcinoma HeLa cells; format: cell-based; conditions: 48 h, read-out: IC50 ± SD, HeLa
FM3A/0 cells = test: Antiproliferative assay, murine mammary carcinoma FM3A/0 cells; format: cell-based; conditions: for IC50: read-out: IC50 ± SD, FM3A/0
L1210 cells = test: Antiproliferative assay, murine leukemia L1210 cells; format: cell-based; conditions: Mus musculus, L1210, 48 h, read-out: IC50 ± SD, L1210
Molt4/C8 cells = test: Antiproliferative assay, human T-leukemia Molt4/C8 cells; format: cell-based; conditions: for IC50: Homo sapiens, Molt4/C8, 48 h, read-out: IC50 ± SD, Molt4/C8
tubulin = test: Inhibition of [3H]colchicine binding to tubulin; design: species or system bovine; conditions: for Colchicine binding % ± SD (inhibition of [3H]colchicine binding): tubulin 1 µM, colchicine 5 µM, tested compound 5 µM
[2] = tested on: human pancreatic tumor (MIA PaCa-2) cells; conditions: cited from earlier work
[3] = tested on: epithelial carcinoma (A431) cells; conditions: cited from earlier work
CEM/0 cells = test: Antiproliferative assay, human T-leukemia CEM/0 cells; format: cell-based; conditions: read-out: IC50 ± SD, CEM/0, 48 h, Coulter counter
[4] = tested on: panel of human and murine tumor cell lines; test: Antiproliferative activity, panel of human and murine tumor cell lines; format: cell-based
Outline: (§1)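 Cells were seeded at 300,000–500,000 cells/mL and mixed 1:1 with serial dilutions of test compound. They were incubated 48 h at 37 °C, and cell number was counted with a Coulter counter.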

bovine brain tubulin = test: Inhibition of tubulin polymerization; format: biochemical; conditions: greater than that of 1
Jurkat cells [5] = test: Antiproliferative assay, T-leukemia Jurkat; format: cell-based; conditions: Homo sapiens, read-out: IC50 ±SD, Jurkat
Outline: as §1

[6] = tested on: wide panel of cancer cell lines; test: Antiproliferative activity, wide panel of cancer cell lines; format: cell-based; conditions: read-out: IC50 against a wide panel of cancer cell lines
Outline: as §1

[7] = tested on: panel of human cancer cell lines; test: Antiproliferative activity, panel of additional human cancer cell lines; format: cell-based; conditions: read-out: IC50 values against additional human cancer cell lines
Outline: as §1

PC-3 cells = test: Antiproliferative assay, prostate PC-3; format: cell-based; conditions: Homo sapiens, PC-3, read-out: IC50 ±SD, PC-3
Outline: as §1

Jurkat cells [8] = test: Flow cytometric cell cycle analysis, Jurkat; format: cell-based, human; conditions: 24 h
Outline: (§2)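 Exponentially growing cells (5 × 105 for HeLa) were exposed to test compound at 15–250 nM for 24 h. Cells were fixed in ice-cold 70% ethanol, then treated with lysis buffer containing RNase A and 0.1% Triton X-100. After propidium iodide staining, DNA content was analysed by flow cytometry for cell-cycle distribution. Values are mean ± SEM of three independent experiments.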

[9] = tested on: cleaved caspase-3, cleaved caspase-9, PARP, Bcl-2, Mcl-1, XIAP in HeLa cells; test: Western blot of caspases, PARP, Bcl-2, Mcl-1, XIAP in HeLa cells; format: cell-based, human
Outline: (§3)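 HeLa cells were treated with test compound for 24 or 48 h, washed twice in ice-cold PBS, and lysed on ice for 30 min. Lysis buffer was T-PER with 300 mM NaCl, 1 mM orthovanadate, 2 mM AEBSF and protease inhibitors. Lysates were cleared at 15,000g (4 °C, 10 min). 20 µg protein went to SDS–PAGE, PVDF transfer and overnight blocking. Primary antibodies ran 2 h at room temperature, then HRP secondary and ECL. Membranes were stripped and reprobed for β-actin as loading control.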

HeLa cells [10] = test: Flow cytometric cell cycle analysis, HeLa; format: cell-based, human; conditions: 24 h
Outline: as §2

[11] = tested on: cyclin B, p-cdc2 Y15, cdc25C in HeLa cells; test: Western blot of G2/M regulatory proteins in HeLa cells; format: cell-based, human
Outline: as §3

HeLa cells [12] = test: Mitochondrial membrane potential; format: cell-based, human; conditions: 24 or 48 h
Raji cells = test: Antiproliferative assay, B-cell lymphoma Raji; format: cell-based; conditions: Homo sapiens, read-out: IC50 ±SD, Raji
Outline: as §1

HOS, OST TK- cells = test: Antiproliferative assay, osteosarcoma HOS, OST TK-; format: cell-based; conditions: Homo sapiens, read-out: IC50 ±SD, HOS, OST TK-
Outline: as §1

HeLa cells [13] = test: Mitochondrial ROS production; format: cell-based, human; conditions: 24 or 48 h, versus control cells
HeLa cells [14] = test: Annexin-V/PI apoptosis assay; format: cell-based, human; conditions: 24 h, further increased at 48 h even at 15 nM
MCF-7 cells = test: Antiproliferative assay, mammary carcinoma MCF-7; format: cell-based; conditions: Homo sapiens, MCF7, read-out: IC50 ±SD, MCF-7
Outline: as §1

[15] = at higher concentrations (range 15 to 250 nM)

IC50 (HeLa cells [1]; Homo sapiens, HeLa): 35 ± 3.1 µM | IC50 (FM3A/0 cells; Mus musculus, FM3A/0, 48 h): 62 ± 3.2 µM
SMILES: N#Cc1cc(CCc2ccccc2)sc1N [Compound 2m, 2-Amino-5-phenylethylthiophene-3-carbonitrile]

IC50 (L1210 cells): 17 ± 5.3 µM | IC50 (HeLa cells [1]; Homo sapiens, HeLa): 15 ± 1.3 µM | IC50 (FM3A/0 cells; Mus musculus, FM3A/0, 48 h): 34 ± 5.6 µM
SMILES: COC(=O)c1cc(CCc2ccccc2OC)sc1N [Compound 2f, Methyl 2-amino-5-[2-(2-methoxyphenyl)ethyl]thiophene-3-carboxylate]

IC50 (L1210 cells): 76 ± 3.2 µM | IC50 (HeLa cells [1]; Homo sapiens, HeLa): 71 ± 20 µM
SMILES: COc1ccc(OC)c(-c2cc(C#N)c(N)s2)c1 [Compound 2o, 2-Amino-5-(2,5-dimethoxyphenyl)thiophene-3-carbonitrile]

IC50 (Molt4/C8 cells): 1.1 ± 0.1 µM | IC50 (HeLa cells [1]; Homo sapiens, HeLa): 0.31 µM | IC50 (FM3A/0 cells; Mus musculus, FM3A/0, 48 h): 1.9 ± 0.5 µM | Colchicine binding % ± SD (inhibition of [3H]colchicine binding) (tubulin): 46 ± 0.9%
SMILES: CCOC(=O)c1cc(CCc2cc(OC)ccc2OC)sc1N [Compound 2b, Ethyl 2-amino-5-[2-(2,5-dimethoxyphenyl)ethyl]thiophene-3-carboxylate]

IC50 (Molt4/C8 cells): 2 ± 0.2 µM | IC50 (HeLa cells [1]; Homo sapiens, HeLa): 7.8 ± 2.1 µM | IC50 (FM3A/0 cells; Mus musculus, FM3A/0, 48 h): 22 ± 3.1 µM
SMILES: COc1ccccc1CCc1cc(C#N)c(N)s1 [Compound 2k, 2-Amino-5-[2-(2-methoxyphenyl)ethyl]thiophene-3-carbonitrile]

IC50 (L1210 cells): 50 ± 5.2 µM | IC50 (HeLa cells [1]; Homo sapiens, HeLa): 37 ± 6.1 µM | IC50 (FM3A/0 cells; Mus musculus, FM3A/0, 48 h): 52 ± 1 µM
SMILES: COC(=O)c1cc(-c2cc(OC)ccc2OC)sc1N [Compound 2n, Methyl 2-amino-5-(2,5-dimethoxyphenyl)thiophene-3-carboxylate]

IC50 (HeLa cells [1]; Homo sapiens, HeLa): 19 ± 13 µM | IC50 (FM3A/0 cells; Mus musculus, FM3A/0, 48 h): 31 ± 27 µM
SMILES: COc1ccc(CCc2cc(C#N)c(N)s2)cc1 [Compound 2l, 2-Amino-5-[2-(4-methoxyphenyl)ethyl]thiophene-3-carbonitrile]

IC50 (Molt4/C8 cells): 0.34 ± 0.5 µM | IC50 values in Molt4/C8, in words (Molt4/C8 cells): submicromolar | IC50 (L1210 cells): 20 ± 10 µM | IC50 (HeLa cells [1]; Homo sapiens, HeLa): 39 ± 0.2 µM | IC50 (FM3A/0 cells; Mus musculus, FM3A/0, 48 h): 48 ± 5.2 µM
SMILES: CCOC(=O)c1cc(CCc2ccc(OC)cc2)sc1N [Compound 2j, Ethyl 2-amino-5-[2-(4-methoxyphenyl)ethyl]thiophene-3-carboxylate]

IC50 values in Molt4/C8, in words (Molt4/C8 cells): submicromolar | IC50 (L1210 cells): 1.8 ± 0.1 µM | IC50 (HeLa cells [1]; Homo sapiens, HeLa): 0.77 ± 0.17 µM | IC50 (FM3A/0 cells; Mus musculus, FM3A/0, 48 h): 2.3 ± 0.6 µM | Colchicine binding % ± SD (inhibition of [3H]colchicine binding) (tubulin): 52 ± 0.9%
SMILES: COC(=O)c1cc(CCc2cc(OC)ccc2OC)sc1N [Compound 2a, Methyl 2-amino-5-[2-(2,5-dimethoxyphenyl)ethyl]thiophene-3-carboxylate]

IC50 (Molt4/C8 cells): 47 ± 16 µM | IC50 (L1210 cells): 46 ± 3.2 µM | IC50 (HeLa cells [1]; Homo sapiens, HeLa): 35 ± 7.1 µM | IC50 (FM3A/0 cells; Mus musculus, FM3A/0, 48 h): 44 ± 8.1 µM
SMILES: COC(=O)c1c(N)sc(CCc2cc(OC)ccc2OC)c1C [Compound 2d, Methyl 2-amino-5-[2-(2,5-dimethoxyphenyl)ethyl]-4-methylthiophene-3-carboxylate]

Colchicine binding % ± SD (inhibition of [3H]colchicine binding) (tubulin): 52 ± 4%
SMILES: COC(=O)c1cc(CCc2cc(OC)ccc2OC)ccc1O [Compound 1, reference compound]
antiproliferative activity, MIA PaCa-2 [2]: active at low micromolar concentrations | antiproliferative activity, A431 [3]: active at low micromolar concentrations | IC50 (HeLa cells [1]; human cervix carcinoma HeLa, Coulter counter): 0.41 ± 0.08 µM | fold less active in FM3A cells than the other cell lines examined (FM3A/0 cells; FM3A vs other cell lines): about 30 fold | IC50 (FM3A/0 cells; murine mammary carcinoma FM3A/0, 48 h, Coulter counter): 13 ± 0.2 µM | IC50 (CEM/0 cells): 0.44 ± 0.01 µM

IC50 (Molt4/C8 cells): 24 ± 2.2 µM | IC50 (L1210 cells): 34 ± 3.2 µM | IC50 (FM3A/0 cells; Mus musculus, FM3A/0, 48 h): 33 ± 9.1 µM
SMILES: CCOC(=O)c1c(N)sc(CCc2cc(OC)ccc2OC)c1C(=O)OCC [Compound 2e, Diethyl 2-amino-5-[2-(2,5-dimethoxyphenyl)ethyl]thiophene-3,4-dicarboxylate]

IC50 (Molt4/C8 cells): 6.9 ± 0.8 µM | IC50 (HeLa cells [1]; Homo sapiens, HeLa): 45 ± 6.2 µM | IC50 (FM3A/0 cells; Mus musculus, FM3A/0, 48 h): 53 ± 7.2 µM
SMILES: CCOC(=O)c1cc(CCc2ccccc2OC)sc1N [Compound 2i, Ethyl 2-amino-5-[2-(2-methoxyphenyl)ethyl]thiophene-3-carboxylate]

IC50 ([4]; read-out: IC50 values against panel of human and murine tumor cell lines): 0.035 to 0.13 µM | IC50 (Jurkat cells [5]): 0.012 ± 0.008 µM | IC50 [6]: 0.017 to 0.13 µM | IC50 [7]: 0.012 to 0.086 µM | IC50 (PC-3 cells): 0.025 ± 0.013 µM | IC50 (FM3A/0 cells; Mus musculus, FM3A/0, 48 h): 0.056 ± 0.004 µM | inhibition of colchicine binding relative to 1 (tubulin; more active than 1): 1.5 fold | Colchicine binding % ± SD (inhibition of [3H]colchicine binding) (tubulin): 84 ± 5% | IC50 (Raji cells): 0.064 ± 0.025 µM | IC50 (HOS, OST TK- cells): 0.024 ± 0.013 µM | IC50 (MCF-7 cells): 0.025 ± 0.001 µM
SMILES: COc1ccc(OC)c(CCc2cc(C#N)c(N)s2)c1 [Compound 2c, 2-Amino-5-[2-(2,5-dimethoxyphenyl)ethyl]thiophene-3-carbonitrile]
enhancement of antiproliferative activity with respect to 1 ([4]; in four cell lines): 3–230 fold | tubulin assembly inhibitory activity relative to 1 (bovine brain tubulin): 3 fold | lowest concentration with a rise in G2/M cells (Jurkat cells [8]): 30 nM | cells arrested in G2/M (Jurkat cells [8]; [15]): more than 80% | caspase-9 activation ([9]; 50 and 100 nM, 24 h): early activation of caspase-9 at 24 h | caspase-3 and PARP activation ([9]; 50 and 100 nM, 48 h): activation of caspase-3 and of the caspase-3 substrate PARP | expression of anti-apoptotic proteins Bcl-2 and Mcl-1 ([9]; both concentrations used (50 and 100 nM)): remarkably reduced after a 24 h and disappeared after a 48 h treatment | expression of XIAP ([9]; concomitant with caspase activation): strongly reduced | lowest concentration with a rise in G2/M cells (HeLa cells [10]): 30 nM | cells arrested in G2/M (HeLa cells [10]; [15]): more than 80% | cyclin B1 expression ([11]; 50 and 100 nM, 24 and 48 h): marked increase in cyclin B1 expression | cdc25C phosphorylation state / expression ([11]; 50 and 100 nM, 24 h and 48 h): slower migrating forms of phosphatase cdc25C appeared at 24 h | phosphorylation of cdc2 (Tyr15) ([11]; after 24 h): dramatic de-phosphorylation of cdc2 (Tyr15) | cells with depolarized mitochondria (Δψmt, JC-1) (HeLa cells [12]): time and concentration-dependent increase in the proportion of cells with depolarized mitochondria | ROS production (HE, H2-DCFDA) (HeLa cells [13]): induced the production of significant amounts of ROS | annexin-V positive cells (apoptosis) (HeLa cells [14]): accumulation of annexin-V positive cells in a concentration-dependent manner

IC50 (FM3A/0 cells; Mus musculus, FM3A/0, 48 h): 45 ± 16 µM
SMILES: COC(=O)c1cc(CCc2ccc(OC)cc2C)sc1N [Compound 2h, Methyl 2-amino-5-[2-(4-methoxy-2-methylphenyl)ethyl]thiophene-3-carboxylate]
